A selection: hits, their analogues and other compounds. The true share with any hit is near 3.7%.
CFTR F508del cor – F508del CFTR correction, initial screen, CFBE line, single point; 350,000 tested, 0.36% active; CFBE cells, YFP halide quenching; stimulated with forskolin plus potentiator P3; % fluorescence drop versus neutral controls; AID 720511, 2013; activity (quench increase), % at 7.58 µM;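 active = mean added fluorescence quench of at least 8% versus neutral control, with both replicates also reaching 8%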;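 also: cells transiently co-express mutant CFTR-F508del with the halide-sensitive YFP; corrector assay measuring rescue of mutant channel to the surface after 24 h compound exposure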
E-selectin induc – E-selectin induction in HUVECs, primary screen, imaging, HUVEC, immunofluorescence imaging, single point; P16581; normalized: neutral wells 0, TNF-alpha wells 100; activation, % at 7.58 µM; 260,000 tested, 0.37% active; AID 686992, 2013;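 active = mean E-selectin-positive cell signal at least 10% of the positive control, reached in at least 60% of replicates, without over 20% cell loss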
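Test system – human umbilical vein endothelial cells (HUVEC), E-selectin induction · Input – 3,000 HUVEC seeded per well · Buffer or medium – EGM-2, gelatin · Compound dosing – single-point compound dose · Detection – immunofluorescence imaging · Measure – percent E-selectin-positive cells · Controls – TNF-alpha high, DMSO low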
FGF22 binding – binders of human FGF22 protein, primary screen, FGF22 synaptogenesis inhibitor project, biophysical, thermal shift, single point; Fibroblast growth factor 22 (Homo sapiens), Q9HCT0; recombinant FGF22 thermal shift, SYPRO orange fluorescence; percent of sucrose octasulfate shift, DMSO zero; activity (Tm shift, normalised), % at 9.99 µM; 340,000 tested, 1.5% active; AID 651658, 2012;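 active = mean Tm shift, scaled 0 neutral to 100 positive control, at about 1.3% or above, every replicate too, limit read from the data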
Target sequence (Q9HCT0 whole entry, looked up): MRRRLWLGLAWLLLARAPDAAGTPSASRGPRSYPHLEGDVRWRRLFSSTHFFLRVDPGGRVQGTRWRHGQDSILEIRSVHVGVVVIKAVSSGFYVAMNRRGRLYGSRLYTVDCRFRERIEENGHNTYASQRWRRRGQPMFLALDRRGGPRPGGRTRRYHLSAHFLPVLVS
DENV2 CPE rescue – inhibitors of DENV2 cytopathic effect, primary screen, cell-based, plate reader, single concentration; 350,000 tested, 1.7% active; CPE inhibition, % at 9.99 µM; DENV2-infected cells, cytopathic effect rescue; AID 651640, 2012; in the data active = CPE inhibition above about 20%, passing the limit was not always enough; tested in BHK-21 cells
ERAP1 inh – human ERAP1 aminopeptidase inhibitors, primary screen, biochemical, single point, plate reader. recombinant ERAP1, Leu-AMC fluorescence, 60 min. 340,000 tested, 0.15% active. AID 652197, 2013. inhibition, % at 10.7 µM;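 active = mean replicate inhibition of at least 30%, or all replicates individually reaching that 30% level; inactive = mean below 30% and not every replicate reaching it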
Large screens that a line does not name were inactive.

Cc1c(NC(=O)COC(=O)C2(c3ccc(F)cc3)CCCC2)c(=O)n(-c2ccccc2)n1C	FGF22 binding 43.3
CCN1[C@@H]2c3ccc(-c4ccccc4OC)c(=O)n3C[C@@H]2[C@@H](CO)[C@@H]1C(=O)NCc1ccc(F)cc1	none (no result: CFTR F508del cor)
CCc1ccc(-c2cn3c(n2)SCC3)cc1	FGF22 binding 43 (no result: E-selectin induc)
CCOc1ccc2[nH]c(=O)c(CN(CCCN3CCOCC3)Cc3nnnn3Cc3ccc(OC)cc3)cc2c1	FGF22 binding 43.1 (no result: E-selectin induc)
C[C@@H]1CN([C@@H](C)CO)C(=O)c2cc(NS(=O)(=O)c3ccc(Cl)cc3)ccc2O[C@@H](C)CCCCO[C@H]1CN(C)S(=O)(=O)c1cn(C)cn1	FGF22 binding 1.4 (no result: E-selectin induc)
C[C@H]1CN([C@@H](C)CO)S(=O)(=O)c2ccc(/C=C/c3ccccc3)cc2O[C@@H]1CN(C)C(=O)Nc1ccc(F)cc1	CFTR F508del cor 10
O=C(NCCc1ccccc1)c1cc(=O)[nH]c2ccccc12	FGF22 binding 43 (no result: E-selectin induc)
Cc1nc2sc(C(=O)OCC(=O)N3c4ccccc4CC3C)c(C)c2c(=O)[nH]1 (stereo not drawn)	FGF22 binding 42.9
O=C(OCc1ccc(Br)cc1)c1cc([N+](=O)[O-])ccc1N1CCOCC1	CFTR F508del cor 8.4
Cc1c(O)nc2ccccn2c1=O	E-selectin induc 71 (no result: ERAP1 inh)
COCC(=O)Nc1ccc2c(c1)OC[C@H](C)N(C(=O)C1CCCC1)C[C@H](C)[C@H](OC)CN(C)C2=O	none (no result: FGF22 binding, DENV2 CPE rescue, ERAP1 inh)
O=[N+]([O-])c1ccccc1S(=O)(=O)N1CCc2ccccc2C1	none (no result: E-selectin induc)
O=C(CS(=O)(=O)c1ccccc1)N1CCN(c2ccccc2)CC1	DENV2 CPE rescue 103 (no result: FGF22 binding)
COCCN(C(=O)/C=C/c1ccccc1)c1c(N)n(Cc2ccccc2)c(=O)[nH]c1=O	FGF22 binding 43
O=C(c1cc2cc([N+](=O)[O-])ccc2oc1=O)N1CCOCC1	FGF22 binding 43
C[C@H](CO)N1C[C@H](C)[C@@H](CN(C)Cc2ccc3c(c2)OCO3)OCCCC[C@H](C)Oc2ccc(NS(=O)(=O)c3cccs3)cc2C1=O	none (no result: ERAP1 inh)
CCN(C[C@H]1N[C@@](CC)(C(=O)OC)[C@H]2C(=O)N(C)C(=O)[C@@H]12)S(=O)(=O)c1ccc(OC)cc1	DENV2 CPE rescue 26 (no result: E-selectin induc)
COc1ccc(S(=O)(=O)N(C)C[C@H]2Oc3ccc(NC(=O)Nc4ccc5c(c4)OCO5)cc3CC(=O)N([C@H](C)CO)C[C@H]2C)cc1	E-selectin induc 36.3
CC(=O)N1CC2(C1)[C@H](c1ccc(-c3cccc(F)c3)cc1)[C@@H](CO)N2CC1CCOCC1	none
COCCn1c(SCC(=O)c2ccccc2)nc2c(c1=O)SCC2	FGF22 binding 43
O=Cc1ccc(-n2cc(C=O)c3ccccc32)cc1	FGF22 binding 43 (no result: E-selectin induc)
C[C@@H]1CN([C@@H](C)CO)C(=O)c2cc(-c3cncnc3)cnc2O[C@H]1CN(C)C(=O)Nc1ccc2c(c1)OCO2	DENV2 CPE rescue 47
C[C@@H]1CCCCO[C@H](CN(C)Cc2ccc(C(=O)O)cc2)[C@@H](C)CN([C@@H](C)CO)C(=O)c2cc(NS(C)(=O)=O)ccc2O1	none
Cc1ccc(-c2ccc3c(c2)O[C@@H](CN(C)Cc2ccncc2)[C@@H](C)CN([C@@H](C)CO)S3(=O)=O)cc1	none
Cc1noc(C)c1NC(=O)Nc1ccc2c(c1)C(=O)N([C@H](C)CO)C[C@H](C)[C@H](CN(C)C(=O)Nc1ccc(F)cc1)OCCCC[C@@H](C)O2	none
CC(C)NC(=O)N(C)C[C@@H]1Oc2c(NC(=O)c3ccc(-c4nccs4)cc3)cccc2C(=O)N([C@@H](C)CO)C[C@@H]1C	E-selectin induc 81
O=C(Cc1cccnc1)N1[C@@H]2CNc3ccccc3[C@@H]2[C@@H]1CO	none
CCN(C[C@H]1N[C@@](CC)(C(=O)OC)[C@H]2C(=O)N(C)C(=O)[C@@H]12)S(=O)(=O)c1ccc(-c2ccccc2)cc1	none (no result: E-selectin induc)
O=C(Nc1ccc2c(c1)OCO2)N1[C@@H]2CNC[C@H]1C2c1ccc(/C=C/c2ccccc2)cc1 (stereo partly drawn)	DENV2 CPE rescue 79.2 (no result: FGF22 binding)
O=S(=O)(c1cccc(F)c1)N1CC[C@@H]2[C@H]1c1cc(C#Cc3ccccc3F)ccc1N[C@@H]2CO	none
O=C(NCc1ccccn1)[C@H]1[C@H](CO)[C@H]2Cn3c(cccc3=O)[C@@H]1N2CC1CCCC1	none (no result: FGF22 binding)
C[C@H]1CN([C@@H](C)CO)C(=O)c2cc(NC(=O)CCC(F)(F)F)ccc2O[C@H]1CN(C)Cc1ccc2c(c1)OCO2	none
